How the values were obtained:
Type in all cases: functional
MDA-MB-231 [1] = test: Cytotoxicity against human MDA-MB-231 cells at 10 uM by SRB assay
Procedure, shortened: (§1)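 Growth inhibition measured at one fixed test concentration by sulforhodamine B assay. Cells were kept in RPMI 1640 plus 5% fetal bovine serum at 37 °C under humidified 5% CO₂. Adriamycin served as positive control. Results are given as […] of cancer cell growth.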

HCT-15 [2] = test: Cytotoxicity against human HCT15 cells at 10 uM by SRB assay; procedure, shortened: as §1
PC-3 [3] = test: Cytotoxicity against human PC3 cells at 10 uM by SRB assay; procedure, shortened: as §1
NCI-H23 [4] = test: Cytotoxicity against human NCI-H23 cells at 10 uM by SRB assay; procedure, shortened: as §1
NUGC-3 = test: Cytotoxicity against human NUGC3 cells by SRB assay
NCI-H23 [5] = test: Cytotoxicity against human NCI-H23 cells by SRB assay
PC-3 [6] = test: Cytotoxicity against human PC3 cells by SRB assay
MDA-MB-231 [7] = test: Cytotoxicity against human MDA-MB-231 cells by SRB assay
HCT-15 [8] = test: Cytotoxicity against human HCT15 cells by SRB assay
ACHN = test: Cytotoxicity against human ACHN cells by SRB assay

CC(=O)OC[C@H]1O[C@@H](n2cc(-c3cc(-c4ccc(C(C)C)cc4)no3)c(=O)[nH]c2=O)C[C@@H]1OC(C)=O
growth, % of control at 10 µM (MDA-MB-231 [1]): 83.2%
growth, % of control at 10 µM (HCT-15 [2]): 80.9%
growth, % of control at 10 µM (PC-3 [3]): 50.3%
growth, % of control at 10 µM (NCI-H23 [4]): 108%

CC(=O)OC[C@H]1O[C@@H](n2cc(-c3cc(-c4ccc(C(C)(C)C)cc4)no3)c(=O)[nH]c2=O)C[C@@H]1OC(C)=O
growth, % of control at 10 µM (MDA-MB-231 [1]): 69.3%
growth, % of control at 10 µM (HCT-15 [2]): 53.8%
growth, % of control at 10 µM (PC-3 [3]): 27.5%
growth, % of control at 10 µM (NCI-H23 [4]): 112%

CCc1ccc(Cn2cc(-c3cn([C@H]4C[C@H](OC(C)=O)[C@@H](COC(C)=O)O4)c(=O)[nH]c3=O)nn2)cc1
growth, % of control at 10 µM (MDA-MB-231 [1]): 97.7%
growth, % of control at 10 µM (HCT-15 [2]): 88%
growth, % of control at 10 µM (PC-3 [3]): 91.2%
growth, % of control at 10 µM (NCI-H23 [4]): 77.2%

CCc1ccc(-c2cc(-c3cn([C@H]4C[C@H](OC(C)=O)[C@@H](COC(C)=O)O4)c(=O)[nH]c3=O)on2)cc1
growth, % of control at 10 µM (MDA-MB-231 [1]): 97.4%
growth, % of control at 10 µM (HCT-15 [2]): 92.2%
growth, % of control at 10 µM (PC-3 [3]): 62.8%
growth, % of control at 10 µM (NCI-H23 [4]): 92.7%

CC(=O)OC[C@H]1O[C@@H](n2cc(-c3cn(Cc4ccccc4)nn3)c(=O)[nH]c2=O)C[C@@H]1OC(C)=O
growth, % of control at 10 µM (MDA-MB-231 [1]): 102%
growth, % of control at 10 µM (HCT-15 [2]): 92.3%
growth, % of control at 10 µM (PC-3 [3]): 92.1%
growth, % of control at 10 µM (NCI-H23 [4]): 98.2%

CC(=O)OC[C@H]1O[C@@H](n2cc(-c3cc(C)no3)c(=O)[nH]c2=O)C[C@@H]1OC(C)=O
growth, % of control at 10 µM (MDA-MB-231 [1]): 106%
growth, % of control at 10 µM (HCT-15 [2]): 102%
growth, % of control at 10 µM (PC-3 [3]): 92.4%
growth, % of control at 10 µM (NCI-H23 [4]): 101%

CCCCCc1cc(-c2cn([C@H]3C[C@H](OC(C)=O)[C@@H](COC(C)=O)O3)c(=O)[nH]c2=O)on1
growth, % of control at 10 µM (MDA-MB-231 [1]): 91.5%
growth, % of control at 10 µM (HCT-15 [2]): 98.7%
growth, % of control at 10 µM (PC-3 [3]): 93.9%
growth, % of control at 10 µM (NCI-H23 [4]): 88.9%

CC(C)(C)c1ccc(Cn2cc(-c3cn([C@H]4C[C@H](O)[C@@H](CO)O4)c(=O)[nH]c3=O)nn2)cc1
growth, % of control at 10 µM (MDA-MB-231 [1]): 106%
growth, % of control at 10 µM (HCT-15 [2]): 96.9%
growth, % of control at 10 µM (PC-3 [3]): 92.3%
growth, % of control at 10 µM (NCI-H23 [4]): 95%

CCCCCCCCc1cc(-c2cn([C@H]3C[C@H](O)[C@@H](CO)O3)c(=O)[nH]c2=O)on1
growth, % of control at 10 µM (MDA-MB-231 [1]): 96.7%
growth, % of control at 10 µM (HCT-15 [2]): 88.2%
growth, % of control at 10 µM (PC-3 [3]): 77.3%
growth, % of control at 10 µM (NCI-H23 [4]): 120%

CCCCc1ccc(-c2cc(-c3cn([C@H]4C[C@H](OC(C)=O)[C@@H](COC(C)=O)O4)c(=O)[nH]c3=O)on2)cc1
growth, % of control at 10 µM (MDA-MB-231 [1]): 72.2%
growth, % of control at 10 µM (HCT-15 [2]): 71.4%
growth, % of control at 10 µM (PC-3 [3]): 30.4%
growth, % of control at 10 µM (NCI-H23 [4]): 97.4%

CC(C)(C)c1ccc(-c2cc(-c3cn([C@H]4C[C@H](O)[C@@H](CO)O4)c(=O)[nH]c3=O)on2)cc1
growth, % of control at 10 µM (MDA-MB-231 [1]): 102%
growth, % of control at 10 µM (HCT-15 [2]): 79.8%
growth, % of control at 10 µM (PC-3 [3]): 87.9%
growth, % of control at 10 µM (NCI-H23 [4]): 98.9%

O=c1[nH]c(=O)n([C@H]2C[C@H](O)[C@@H](CO)O2)cc1-c1cn(Cc2ccccc2)nn1
growth, % of control at 10 µM (MDA-MB-231 [1]): 103%
growth, % of control at 10 µM (HCT-15 [2]): 88.3%
growth, % of control at 10 µM (PC-3 [3]): 92.1%
growth, % of control at 10 µM (NCI-H23 [4]): 97.5%

CC(=O)OC[C@H]1O[C@@H](n2cc(-c3cn(Cc4ccc(C(C)C)cc4)nn3)c(=O)[nH]c2=O)C[C@@H]1OC(C)=O
growth, % of control at 10 µM (MDA-MB-231 [1]): 98.1%
growth, % of control at 10 µM (HCT-15 [2]): 96.5%
growth, % of control at 10 µM (PC-3 [3]): 91.3%
growth, % of control at 10 µM (NCI-H23 [4]): 86.7%

CC(=O)OC[C@H]1O[C@@H](n2cc(-c3cc(-c4ccccc4)no3)c(=O)[nH]c2=O)C[C@@H]1OC(C)=O
growth, % of control at 10 µM (MDA-MB-231 [1]): 95%
growth, % of control at 10 µM (HCT-15 [2]): 92.2%
growth, % of control at 10 µM (PC-3 [3]): 85.5%
growth, % of control at 10 µM (NCI-H23 [4]): 91.4%

CC(=O)OC[C@H]1O[C@@H](n2cc(-c3cn(Cc4ccc(C(C)(C)C)cc4)nn3)c(=O)[nH]c2=O)C[C@@H]1OC(C)=O
growth, % of control at 10 µM (MDA-MB-231 [1]): 105%
growth, % of control at 10 µM (HCT-15 [2]): 94.2%
growth, % of control at 10 µM (PC-3 [3]): 90.4%
growth, % of control at 10 µM (NCI-H23 [4]): 106%

CCCc1cc(-c2cn([C@H]3C[C@H](OC(C)=O)[C@@H](COC(C)=O)O3)c(=O)[nH]c2=O)on1
growth, % of control at 10 µM (MDA-MB-231 [1]): 102%
growth, % of control at 10 µM (HCT-15 [2]): 98.8%
growth, % of control at 10 µM (PC-3 [3]): 88.1%
growth, % of control at 10 µM (NCI-H23 [4]): 96.9%

COc1cccc2c1C(=O)c1c(O)c3c(c(O)c1C2=O)C[C@@](O)(C(=O)CO)C[C@@H]3O[C@H]1C[C@H](N)[C@H](O)[C@H](C)O1 [DOXORUBICIN]
GI50 (NUGC-3): 250 nM
GI50 (NCI-H23 [5]): 510 nM
GI50 (PC-3 [6]): 730 nM
GI50 (MDA-MB-231 [7]): 610 nM
GI50 (HCT-15 [8]): 1640 nM
GI50 (ACHN): 410 nM
